In ChEMBL document CHEMBL1142136, “Contribution of target gene mutations and efflux to decreased susceptibility of Salmonella enterica serovar typhimurium to fluoroquinolones and other antimicrobials” (2007):
Converted amounts (≈) assume the structure as drawn.

Legend:
Type in all cases: functional, Salmonella enterica subsp. enterica serovar Typhimurium
[1] = system: Salmonella typhimurium; test: Antimicrobial activity against Salmonella enterica serovar Typhimurium S21-3 acrAB::Kan with GyrA S83F, ParC S80I mutation
Summary of the method: (§1)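 MICs measured by broth microdilution on the Sensititre automated system and interpreted by CLSI broth microdilution standards. Ciprofloxacin was also tested by agar dilution, widening the range to 0.0075–128 μg/ml. Quality control strains were E. coli ATCC 25922 and 35218, E. faecalis ATCC 29212, S. aureus ATCC 29213 and P. aeruginosa ATCC 27853.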

[2] = system: Salmonella typhimurium; test: Antimicrobial activity against Salmonella enterica serovar Typhimurium S21-3 with GyrA S83F, ParC S80I mutation; summary of the method: as §1
[3] = system: Salmonella typhimurium; test: Antimicrobial activity against Salmonella enterica serovar Typhimurium S21-1 tolC::Kan with GyrA S83F mutation; summary of the method: as §1
[4] = system: Salmonella typhimurium; test: Antimicrobial activity against Salmonella enterica serovar Typhimurium S21 acrAB::Kan
Summary of the method: (§2)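 MICs by automated broth microdilution panels, interpreted to CLSI broth microdilution standards. Ciprofloxacin additionally tested by agar dilution across 0.0075 to 128 μg/ml. Quality control strains: E. coli ATCC 25922 and 35218, Enterococcus faecalis ATCC 29212, S. aureus ATCC 29213, P. aeruginosa ATCC 27853. Test strains are kanamycin-marked deletion mutants of ground-beef isolate S21.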

[5] = system: Salmonella typhimurium; test: Antimicrobial activity against Salmonella enterica serovar Typhimurium S21-4 tolC::Kan with GyrA S83F, ParC S80I mutation; summary of the method: as §1
[6] = system: Salmonella typhimurium; test: Antimicrobial activity against Salmonella enterica serovar Typhimurium CHS38 with GyrA D87G mutation; summary of the method: as §1
[7] = system: Salmonella typhimurium; test: Antimicrobial activity against Salmonella enterica serovar Typhimurium CHS18 tolC::Kan with GyrA S38F mutation; summary of the method: as §1
[8] = system: Salmonella typhimurium; test: Antimicrobial activity against Salmonella enterica serovar Typhimurium S21-4 with GyrA S83F, ParC S80I mutation; summary of the method: as §1
[9] = system: Salmonella typhimurium; test: Antimicrobial activity against Salmonella enterica serovar Typhimurium CHS18 with GyrA S38F mutation; summary of the method: as §1
[10] = system: Salmonella typhimurium; test: Antimicrobial activity against Salmonella enterica serovar Typhimurium CHS18 gyrA+ with GyrA S38F mutation; summary of the method: as §1
[11] = system: Salmonella typhimurium; test: Antimicrobial activity against Salmonella enterica serovar Typhimurium CS3 gyrA+ with GyrA S83F, D87N, ParC S80I mutation; summary of the method: as §1
[12] = system: Salmonella typhimurium; test: Antimicrobial activity against Salmonella enterica serovar Typhimurium S21-1 GyrA S83F mutant; summary of the method: as §1
[13] = system: Salmonella typhimurium; test: Antimicrobial activity against Salmonella enterica serovar Typhimurium CHS38 acrAB::Kan with GyrA D87G mutation; summary of the method: as §1
[14] = system: Salmonella typhimurium; test: Antimicrobial activity against Salmonella enterica serovar Typhimurium CHS14 gyrA+ with GyrA D87G mutation; summary of the method: as §1
[15] = system: Salmonella typhimurium; test: Antimicrobial activity against Salmonella enterica serovar Typhimurium CHS14 with GyrA D87G mutation; summary of the method: as §1
[16] = system: Salmonella typhimurium; test: Antimicrobial activity against Salmonella enterica serovar Typhimurium CS9 gyrA+ with GyrA S83F, D87N, ParC S80I mutation; summary of the method: as §1
[17] = system: Salmonella typhimurium; test: Antimicrobial activity against Salmonella enterica serovar Typhimurium CHS38 tolC::Kan with GyrA D87G mutation; summary of the method: as §1
[18] = system: Salmonella typhimurium; test: Antimicrobial activity against Salmonella enterica serovar Typhimurium S21-3 gyrA+ with ParC S80I mutation; summary of the method: as §1
[19] = system: Salmonella typhimurium; test: Antimicrobial activity against Salmonella enterica serovar Typhimurium S21-2 gyrA+ with ParC S80I mutation; summary of the method: as §1
[20] = system: Salmonella typhimurium; test: Antimicrobial activity against Salmonella enterica serovar Typhimurium CS1 acrAB::Kan with GyrA S83F, D87N, ParC S80I mutation; summary of the method: as §1
[21] = system: Salmonella typhimurium; test: Antimicrobial activity against Salmonella enterica serovar Typhimurium S21-2 acrAB::Kan with GyrA S83F, ParC S80I mutation; summary of the method: as §1
[22] = system: Salmonella typhimurium; test: Antimicrobial activity against Salmonella enterica serovar Typhimurium CS1 gyrA+ with GyrA S83F, D87N, ParC S80I mutation; summary of the method: as §1
[23] = system: Salmonella typhimurium; test: Antimicrobial activity against Salmonella enterica serovar Typhimurium CS3 with GyrA S83F, D87N, ParC S80I mutation; summary of the method: as §1
[24] = system: Salmonella typhimurium; test: Antimicrobial activity against Salmonella enterica serovar Typhimurium S21 tolC::Kan; summary of the method: as §2
[25] = system: Salmonella typhimurium; test: Antimicrobial activity against Salmonella enterica serovar Typhimurium S21 gyrA+; summary of the method: as §1
[26] = system: Salmonella typhimurium; test: Antimicrobial activity against Salmonella enterica serovar Typhimurium S21-3 tolC::Kan with GyrA S83F, ParC S80I mutation; summary of the method: as §1
[27] = system: Salmonella typhimurium; test: Antimicrobial activity against Salmonella enterica serovar Typhimurium S21-4 gyrA+ with ParC S80I mutation; summary of the method: as §1
[28] = system: Salmonella typhimurium; test: Antimicrobial activity against Salmonella enterica serovar Typhimurium CHS14 tolC::Kan with GyrA D87G mutant; summary of the method: as §1
[29] = system: Salmonella typhimurium; test: Antimicrobial activity against Salmonella enterica serovar Typhimurium S21-2 with GyrA S83F, ParC S80I mutation; summary of the method: as §1
[30] = system: Salmonella typhimurium; test: Antimicrobial activity against Salmonella enterica serovar Typhimurium S21; summary of the method: as §1
[31] = system: Salmonella typhimurium; test: Antimicrobial activity against Salmonella enterica serovar Typhimurium CS1 tolC::Kan with GyrA S83F, D87N, ParC S80I mutation; summary of the method: as §1
[32] = system: Salmonella typhimurium; test: Antimicrobial activity against Salmonella enterica serovar Typhimurium CHS14 acrAB::Kan with GyrA D87G mutation; summary of the method: as §1
[33] = system: Salmonella typhimurium; test: Antimicrobial activity against Salmonella enterica serovar Typhimurium CS3 acrAB::Kan with GyrA S83F, D87N, ParC S80I mutation; summary of the method: as §1
[34] = system: Salmonella typhimurium; test: Antimicrobial activity against Salmonella enterica serovar Typhimurium CS9 acrAB::Kan with GyrA S83F, D87N, ParC S80I mutation; summary of the method: as §1
[35] = system: Salmonella typhimurium; test: Antimicrobial activity against Salmonella enterica serovar Typhimurium S21-1 gyrA+; summary of the method: as §1
[36] = system: Salmonella typhimurium; test: Antimicrobial activity against Salmonella enterica serovar Typhimurium CHS18 acrAB::Kan with GyrA S38F mutation; summary of the method: as §1
[37] = system: Salmonella typhimurium; test: Antimicrobial activity against Salmonella enterica serovar Typhimurium CS9 with GyrA S83F, D87N, ParC S80I mutation; summary of the method: as §1
[38] = system: Salmonella typhimurium; test: Antimicrobial activity against Salmonella enterica serovar Typhimurium S21-2 tolC::Kan with GyrA S83F, ParC S80I mutation; summary of the method: as §1
[39] = system: Salmonella typhimurium; test: Antimicrobial activity against Salmonella enterica serovar Typhimurium S21-4 acrAB::Kan with GyrA S83F, ParC S80I mutation; summary of the method: as §1
[40] = system: Salmonella typhimurium; test: Antimicrobial activity against Salmonella enterica serovar Typhimurium CHS38 gyrA+ with GyrA D87G mutation; summary of the method: as §1
[41] = system: Salmonella typhimurium; test: Antimicrobial activity against Salmonella enterica serovar Typhimurium CS9 tolC::Kan with GyrA S83F, D87N, ParC S80I mutation; summary of the method: as §1
[42] = system: Salmonella typhimurium; test: Antimicrobial activity against Salmonella enterica serovar Typhimurium CS1 with GyrA S83F, D87N, ParC S80I mutation; summary of the method: as §1
[43] = system: Salmonella typhimurium; test: Antimicrobial activity against Salmonella enterica serovar Typhimurium GyrA S21-1 acrAB::Kan with GyrA S83F mutation; summary of the method: as §1
[44] = system: Salmonella typhimurium; test: Antimicrobial activity against Salmonella enterica serovar Typhimurium CS3 tolC::Kan with GyrA S83F, D87N, parC S80I mutation; summary of the method: as §1

CN1CCN(c2cc3c(cc2F)c(=O)c(C(=O)O)cn3-c2ccc(F)cc2)CC1 [DIFLOXACIN]
MIC [1]: 0.5 µg/mL (≈ 1.25 µM)
MIC [2]: > 16 µg/mL
MIC [3]: 0.25 µg/mL (≈ 0.626 µM)
MIC [4]: < 0.015 µg/mL
MIC [5]: 1 µg/mL (≈ 2.5 µM)
MIC [6]: 1 µg/mL (≈ 2.5 µM)
MIC [7]: 0.06 µg/mL (≈ 0.15 µM)
MIC [8]: > 16 µg/mL
MIC [9]: 2 µg/mL (≈ 5.01 µM)
MIC [10]: 0.25 µg/mL (≈ 0.626 µM)
MIC [11]: 0.5 µg/mL (≈ 1.25 µM)
MIC [12]: 4 µg/mL (≈ 10 µM)
MIC [13]: 0.06 µg/mL (≈ 0.15 µM)
MIC [14]: 0.5 µg/mL (≈ 1.25 µM)
MIC [15]: 1 µg/mL (≈ 2.5 µM)
MIC [16]: 0.5 µg/mL (≈ 1.25 µM)
MIC [17]: < 0.015 µg/mL
MIC [18]: 4 µg/mL (≈ 10 µM)
MIC [19]: 2 µg/mL (≈ 5.01 µM)
MIC [20]: 16 µg/mL (≈ 40.1 µM)
MIC [21]: 0.25 µg/mL (≈ 0.626 µM)
MIC [22]: 0.5 µg/mL (≈ 1.25 µM)
MIC [23]: > 16 µg/mL
MIC [24]: < 0.015 µg/mL
MIC [25]: 0.25 µg/mL (≈ 0.626 µM)
MIC [26]: 0.5 µg/mL (≈ 1.25 µM)
MIC [27]: 4 µg/mL (≈ 10 µM)
MIC [28]: 0.03 µg/mL (≈ 0.0751 µM)
MIC [29]: > 16 µg/mL
MIC [30]: 0.25 µg/mL (≈ 0.626 µM)
MIC [31]: 4 µg/mL (≈ 10 µM)
MIC [32]: 0.03 µg/mL (≈ 0.0751 µM)
MIC [33]: 16 µg/mL (≈ 40.1 µM)
MIC [34]: 16 µg/mL (≈ 40.1 µM)
MIC [35]: 0.25 µg/mL (≈ 0.626 µM)
MIC [36]: 1 µg/mL (≈ 2.5 µM)
MIC [37]: > 16 µg/mL
MIC [38]: 0.25 µg/mL (≈ 0.626 µM)
MIC [39]: 1 µg/mL (≈ 2.5 µM)
MIC [40]: < 0.015 µg/mL
MIC [41]: 4 µg/mL (≈ 10 µM)
MIC [42]: > 16 µg/mL
MIC [43]: 0.25 µg/mL (≈ 0.626 µM)
MIC [44]: 4 µg/mL (≈ 10 µM)
